The values that follow come from ChEMBL document CHEMBL1129413, “Synthesis and selective monoamine oxidase B-inhibiting properties of 1-methyl-1,2,3,6-tetrahydropyrid-4-yl carbamate derivatives: potential prodrugs of (R)- and (S)-nordeprenyl” (J Med Chem, 1996).

“And” between values parts separate entries of the source, which are not always exact repeats. Equal entries are not always repeated.

Data set [1] can be described thus: Residual activity was obtained. The format is functional. In a few lines:
(§1)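 Male ICR mice (25-35 g), 25 µmol/kg/day ip in sterile saline for 3 days, n = 3; killed day 4, 24 h after last dose. Whole-brain mitochondria isolated by differential centrifugation, lysed in ice-cold water, membranes in 10 mM phosphate pH 7.4. Membranes preincubated 30 min at 37 °C with buffer (total), 3 × 10^-8 M clorgyline (MAO-B), 3 × 10^-7 M deprenyl (MAO-A), or both (residual).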

Data set [2] addresses T1, Monoamine oxidase (Mus musculus, UniProt Q8BW75+Q64133).
T1 sequence (Q8BW75 whole entry): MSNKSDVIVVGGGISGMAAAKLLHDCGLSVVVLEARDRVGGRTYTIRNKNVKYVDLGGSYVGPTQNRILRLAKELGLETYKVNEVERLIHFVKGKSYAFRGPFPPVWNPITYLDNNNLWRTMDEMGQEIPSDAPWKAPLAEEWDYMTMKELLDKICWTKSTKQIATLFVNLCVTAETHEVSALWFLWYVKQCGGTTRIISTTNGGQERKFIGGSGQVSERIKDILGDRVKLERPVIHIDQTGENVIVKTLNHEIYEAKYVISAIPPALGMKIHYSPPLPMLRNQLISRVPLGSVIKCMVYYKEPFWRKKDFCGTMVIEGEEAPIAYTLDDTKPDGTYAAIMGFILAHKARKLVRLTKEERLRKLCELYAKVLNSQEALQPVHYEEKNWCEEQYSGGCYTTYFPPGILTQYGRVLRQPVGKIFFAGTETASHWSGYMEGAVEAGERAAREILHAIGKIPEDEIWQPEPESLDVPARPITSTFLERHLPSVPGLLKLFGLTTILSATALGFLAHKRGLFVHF
T1 sequence (Q64133 whole entry): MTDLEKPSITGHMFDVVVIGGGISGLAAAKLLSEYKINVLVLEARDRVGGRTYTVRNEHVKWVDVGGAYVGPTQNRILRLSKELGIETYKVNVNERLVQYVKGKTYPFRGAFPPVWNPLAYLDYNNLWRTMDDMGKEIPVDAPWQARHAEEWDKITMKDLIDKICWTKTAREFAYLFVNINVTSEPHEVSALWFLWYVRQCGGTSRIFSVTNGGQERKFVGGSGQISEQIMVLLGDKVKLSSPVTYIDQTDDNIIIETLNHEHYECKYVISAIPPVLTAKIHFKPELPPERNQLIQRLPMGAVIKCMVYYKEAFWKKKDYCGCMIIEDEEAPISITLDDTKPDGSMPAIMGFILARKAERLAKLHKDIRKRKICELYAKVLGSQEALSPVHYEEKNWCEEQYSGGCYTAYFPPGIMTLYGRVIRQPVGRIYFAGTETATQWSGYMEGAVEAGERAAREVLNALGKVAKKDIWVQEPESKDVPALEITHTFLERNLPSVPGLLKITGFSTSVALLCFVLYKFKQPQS
As to the kind of experiment: The ability of the compound(25 umol/kg/day) to inactivate monoamine oxidase (MAO) was tested on brain mitochondrial membranes of mice, for 3 days. The format is functional. The note with it: 72 h. In a few lines:
as §1

Data set [3] in a line: Ratio of activities of MAO-B / MAO-A. The format is functional.
Data set [4] addresses T2, Amine oxidase [flavin-containing] B (Mus musculus, UniProt Q8BW75).
T2 sequence (Q8BW75 whole entry): T1 sequence (Q8BW75 whole entry)
The data set is described as follows: The ability of the compound(25 umol/kg/day) to inactivate monoamine oxidase B (MAO-B) was tested on brain mitochondrial membranes of mice, for 3 day. The format is functional. Particulars: 72 h. A digest of the protocol:
as §1

For data set [5], the target named is T3, Amine oxidase [flavin-containing] A (Mus musculus, UniProt Q64133).
T3 sequence (Q64133 whole entry): T1 sequence (Q64133 whole entry)
The data set is described as follows: The ability of the compound(25 umol/kg/day) to inactivate monoamine oxidase A(MAO-A) was tested on brain mitochondrial membranes of mice, for 3 day. The format is functional. Particulars: 72 h. A digest of the protocol: as §1

Data set [6] concerns the target T1, Monoamine oxidase. The data set is described as follows: The ability (25 umol/kg/day) to inactivate monoamine oxidase (MAO) was tested on brain mitochondrial membranes of mice, for 3 days. The format is functional. Particulars: 72 h.
A short description of data set [7]: Residual activity was obtained. The format is functional.
The target of data set [8] is T2, Amine oxidase [flavin-containing] B. The data set is described as follows: The ability (124 umol/kg/day) to inactivate monoamine oxidaseB (MAO-B) was tested on brain mitochondrial membranes of mice for 3 day. Particulars: 72 h.
The target in data set [9] is T3, Amine oxidase [flavin-containing] A. The data set is described as follows: The ability (124 umol/kg/day) to inactivate monoamine oxidase A(MAO-A) was tested on brain mitochondrial membranes of mice, for 3 day. Particulars: 72 h.
For data set [10] the target is unchanged. The data set is described as follows: The ability (25 umol/kg/day) to inactivate monoamine oxidase A(MAO-A) was tested on brain mitochondrial membranes of mice, for 3 day. The format is functional. The note with it: 72 h.
The target in data set [11] is T2, Amine oxidase [flavin-containing] B. As to the kind of experiment: The ability (25 umol/kg/day) to inactivate monoamine oxidase B (MAO-B) was tested on brain mitochondrial membranes of mice, for 3 day. The format is functional. The note with it: 72 h.

In the case of `C#CCN(C)[C@H](C)Cc1ccccc1` [SELEGILINE], the Residual activity in data set [1] was 0.24 nM and 0.44 nM. For the same molecule, the Activity in data set [2] was 0.84 nM and 1.36 nM; in [4], 0.46 nM and 0.7 nM; in data set [5], 0.64 nM and 1.06 nM. The Ratio in data set [3] was 0.72 and 0.66.

As to `C#CCN[C@H](C)Cc1ccccc1` [RNORDEPRENYL], the Residual activity in data set [1] was 0.46 nM. Moreover, the Activity in data set [2] came to 1.31 nM; in data set [4] it was 0.68 nM; in [5] it was 1.07 nM. For the same molecule, the Ratio in data set [3] turned out to be 0.71.

In the case of `C#CCN(C(=O)OC1=CCN(C)CC1)[C@H](C)Cc1ccccc1`, the Activity in data set [6] stood at 1.36 nmol/min/mg; in [7], 0.45 nmol/min/mg; in data set [8], 0.78 nmol/min/mg; in data set [9] it was 1.1 nmol/min/mg. Further, in data set [3], the Ratio was 0.63.

Turning to `C#CCN(C(=O)OC1=CCN(C)CC1)[C@@H](C)Cc1ccccc1`, the Activity in data set [6] was 3.75 nmol/min/mg; in [10] it was 0.76 nmol/min/mg; in data set [7], 0.2 nmol/min/mg; in [11], 3.35 nmol/min/mg. The Ratio in [3] stood at 4.4.
